According to ChEMBL document CHEMBL5346886 (Eur J Med Chem, 2023):
Values after ≈ are worked out from the molar mass of the structure shown. Active and inactive are the calls of the source. No cut-off for these calls is given here.

Tests used:
Murine hepatitis virus [1] = experiment: Antiviral activity against Murine hepatitis virus-A59 infected in mouse L929 cells assessed as reduction in viral copy upto 200 uM pre-infected with cell for 1 hrs followed by compound addition and measured after 48 hrs by RT-qPCR analysis; type: functional, organism-based
Outline: (§1)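 L929 cells in DMEM with 10% FBS were seeded for 24 h to 80% confluence and washed thrice with serum-free medium. Cells were infected with MHV-A59 at MOI 0.01 for 1 h at 37 °C, then compound was added, with DMSO as the blank control. After 48 h at 37 °C, cells and supernatants were taken for qRT-PCR of viral copies. Inhibition was calculated from copy number and fitted for EC50.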

Murine hepatitis virus [2] = experiment: Antiviral activity against Murine hepatitis virus-A59 infected in mouse L929 cells assessed as reduction in viral copy pre-infected with cell for 1 hrs followed by compound addition and measured after 48 hrs in the presence of remdesivir by RT-qPCR analysis; type: functional, organism-based; outline: as §1
[3] = Tmax in Sprague-Dawley rat at 25 mg/kg, po administered as single dose and measured at 0.25 to 24 hrs by LC-MS/MS analysis; type: ADME, organism-based; details: in vivo, time 0.25-24 hrs
[4] = Cmax in Sprague-Dawley rat at 25 mg/kg, po administered as single dose and measured at 0.25 to 24 hrs by LC-MS/MS analysis; type: ADME, organism-based; parameters: dose 25 mg/kg, time 0.25-24 hrs, route po; details: in vivo
[5] = AUC (0 to infinity) in Sprague-Dawley rat at 25 mg/kg, po administered as single dose and measured at 0.25 to 24 hrs by LC-MS/MS analysis; type: ADME, organism-based; parameters: time upper 24 hrs, time lower 0.25 hrs, dose 25 mg/kg, route po; details: in vivo
[6] = Oral bioavailability in Sprague-Dawley rat at 25 mg/kg administered as single dose and measured at 0.25 to 24 hrs by LC-MS/MS analysis; type: ADME, organism-based; details: in vivo, time 0.25-24 hrs
[7] = Tmax in Sprague-Dawley rat at 5 mg/kg, iv administered as single dose and measured at 0.083 to 24 hrs by LC-MS/MS analysis; type: ADME, organism-based; details: in vivo, time 0.083-24 hrs
[8] = Cmax in Sprague-Dawley rat at 5 mg/kg, iv administered as single dose and measured at 0.083 to 24 hrs by LC-MS/MS analysis; type: ADME, organism-based; parameters: dose 5 mg/kg, time 0.083-24 hrs, route iv; details: in vivo
[9] = AUC (0 to infinity) in Sprague-Dawley rat at 5 mg/kg, iv administered as single dose and measured at 0.083 to 24 hrs by LC-MS/MS analysis; type: ADME, organism-based; parameters: time upper 24 hrs, dose 5 mg/kg, time lower 0.083 hrs, route iv; details: in vivo
Murine hepatitis virus [10] = experiment: Antiviral activity against murine hepatitis virus-A59 infected in BALB/c mouse assessed as inhibition of viral replication in liver at 70 mg/kg, po administered once daily one hour post infection and measured after 3 days by qRT-PCR analysis; type: functional, organism-based; details: time 3.0 day
Outline: (§2)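 SPF male BALB/c mice aged 3–4 weeks were put under isoflurane and inoculated intranasally with 30 μL MHV-A59 (TCID50 = 10−7.125/100 μL) in PBS. Oral dosing once daily in 15% Cremophor EL/82.5% PBS/2.5% DMSO started at 1 hpi and ran for four days; groups had 12 mice. At 3 dpi, 4 mice per group were killed and lung and liver M-gene copies measured by qRT-PCR.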

Murine hepatitis virus [11] = experiment: Antiviral activity against murine hepatitis virus-A59 infected in BALB/c mouse assessed as inhibition of viral replication in lungs at 70 mg/kg, po administered once daily one hour post infection and measured after 3 days by qRT-PCR analysis; type: functional, organism-based; details: time 3.0 day; outline: as §2
Murine hepatitis virus [12] = experiment: Antiviral activity against murine hepatitis virus-A59 infected in BALB/c mouse assessed as reduction in TNF-alpha production in liver at 70 mg/kg, po administered once daily one hour post infection and measured after 3 days by ELISA analysis; type: functional, organism-based; details: time 3.0 day
Outline: (§3)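 MHV-A59 was inoculated intranasally into male BALB/c mice (30 μL, TCID50 = 10−7.125/100 μL), with oral dosing once daily from 1 hpi for four days. At 3 dpi, 0.1 g lung or liver from 4 mice per group was homogenized in 0.9 mL water at 4 °C and centrifuged. Supernatant IFN-β was read by ELISA; TNF-α, IFN-γ, IL-1β, IL-6 and CXCL10 by multi-analyte kit, with OD 450 nm against standards.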

Murine hepatitis virus [13] = experiment: Antiviral activity against murine hepatitis virus-A59 infected in BALB/c mouse assessed as reduction in IL-1beta production in liver at 70 mg/kg, po administered once daily one hour post infection and measured after 3 days by ELISA analysis; type: functional, organism-based; details: time 3.0 day; outline: as §3
Murine hepatitis virus [14] = experiment: Antiviral activity against murine hepatitis virus-A59 infected in BALB/c mouse assessed as reduction in IL6 production in liver at 70 mg/kg, po administered once daily one hour post infection and measured after 3 days by ELISA analysis; type: functional, organism-based; details: time 3.0 day; outline: as §3
Murine hepatitis virus [15] = experiment: Antiviral activity against murine hepatitis virus-A59 infected in BALB/c mouse assessed as reduction in IFN-gamma production in liver at 70 mg/kg, po administered once daily one hour post infection and measured after 3 days by ELISA analysis; type: functional, organism-based; details: time 3.0 day; outline: as §3
Murine hepatitis virus [16] = experiment: Antiviral activity against murine hepatitis virus-A59 infected in BALB/c mouse assessed as reduction in CXCL10 production in liver at 70 mg/kg, po administered once daily one hour post infection and measured after 3 days by ELISA analysis; type: functional, organism-based; details: time 3.0 day; outline: as §3
Murine hepatitis virus [17] = experiment: Antiviral activity against murine hepatitis virus-A59 infected in BALB/c mouse assessed as reduction in IFN-beta production in liver at 70 mg/kg, po administered once daily one hour post infection and measured after 3 days by ELISA analysis; type: functional, organism-based; details: time 3.0 day; outline: as §3
Murine hepatitis virus [18] = experiment: Antiviral activity against Murine hepatitis virus-A59 infected in mouse L929 cells assessed as reduction in viral copy pre-infected with cell for 1 hrs followed by compound addition and measured after 48 hrs by RT-qPCR analysis; type: functional, organism-based; details: Murine coronavirus
Outline: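 L929 cells in DMEM with 10% FBS were washed serum-free at 80% confluence and infected with MHV-A59 at MOI 0.01 for 1 h at 37 °C. Compounds were added at 0.1–100 μmol/L, with DMSO as blank control. After 48 h at 37 °C, the viral M gene in supernatant was measured by qRT-PCR. Percent inhibition was derived from copy number and EC50 from curve fitting.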

[19] = Stability in human plasma assessed as half-life; type: ADME, cell-free
[20] = Solubility of the compound; type: physicochemical
[21] = MRT (0 to infinity) in Sprague-Dawley rat at 25 mg/kg, po administered as single dose and measured at 0.25 to 24 hrs by LC-MS/MS analysis; type: ADME, organism-based; details: in vivo, time 0.25-24 hrs
[22] = MRT (0 to infinity) in Sprague-Dawley rat at 5 mg/kg, iv administered as single dose and measured at 0.083 to 24 hrs by LC-MS/MS analysis; type: ADME, organism-based; details: in vivo, time 0.083-24 hrs
Murine hepatitis virus [23] = experiment: Antiviral activity against murine hepatitis virus-A59 infected in BALB/c mouse assessed as inhibition of viral replication in liver at 100 mg/kg, po administered once daily one hour post infection and measured after 3 days by qRT-PCR analysis; type: functional, organism-based; details: time 3.0 day; outline: as §2
Murine hepatitis virus [24] = experiment: Antiviral activity against murine hepatitis virus-A59 infected in BALB/c mouse assessed as inhibition of viral titer in liver at 100 mg/kg, po administered once daily one hour post infection and measured after 3 days by qRT-PCR analysis; type: functional, organism-based; details: time 3.0 day; outline: as §2
Murine hepatitis virus [25] = experiment: Antiviral activity against murine hepatitis virus-A59 infected in BALB/c mouse assessed as inhibition of viral replication in lungs at 100 mg/kg, po administered once daily one hour post infection and measured after 3 days by qRT-PCR analysis; type: functional, organism-based; details: time 3.0 day; outline: as §2
Murine hepatitis virus [26] = experiment: Antiviral activity against murine hepatitis virus-A59 infected in BALB/c mouse assessed as alleviation of interstitial pneumonia in lungs at 100 mg/kg, po administered once daily one hour post infection and measured after 3 days by H&E staining based analysis; type: functional, organism-based; details: time 3.0 day
Outline: (§4)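 In male BALB/c mice (3–4 weeks), MHV-A59 was given intranasally (30 μL, TCID50 = 10−7.125/100 μL). Oral dosing once daily in a Cremophor EL/PBS/DMSO vehicle began at 1 hpi and lasted four days. At 3 dpi, lungs and livers from 4 mice per group were fixed in zinc formalin and paraffin-embedded. Sections of about 4 μm were stained with H&E and examined at 200× and 400×.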

Murine hepatitis virus [27] = experiment: Antiviral activity against murine hepatitis virus-A59 infected in BALB/c mouse assessed as alleviation of thickened alveolar septa in lungs at 100 mg/kg, po administered once daily one hour post infection and measured after 3 days by H&E staining based analysis; type: functional, organism-based; details: time 3.0 day; outline: as §4
Murine hepatitis virus [28] = experiment: Antiviral activity against murine hepatitis virus-A59 infected in BALB/c mouse assessed as alleviation of lymphocytes infiltration in lungs at 100 mg/kg, po administered once daily one hour post infection and measured after 3 days by H&E staining based analysis; type: functional, organism-based; details: time 3.0 day; outline: as §4
Murine hepatitis virus [29] = experiment: Antiviral activity against murine hepatitis virus-A59 infected in BALB/c mouse assessed as alleviation of necrotic debris in lungs at 100 mg/kg, po administered once daily one hour post infection and measured after 3 days by H&E staining based analysis; type: functional, organism-based; details: time 3.0 day; outline: as §4
Murine hepatitis virus [30] = experiment: Antiviral activity against murine hepatitis virus-A59 infected in BALB/c mouse assessed as reduction in mortality at 100 mg/kg, po administered once daily one hour post infection and measured after 23 days; type: functional, organism-based; details: time 23.0 day
Outline: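 After intranasal MHV-A59 inoculation (30 μL, TCID50 = 10−7.125/100 μL), 3–4-week-old male BALB/c mice received oral drug or vehicle once daily from 1 hpi for four days, 12 per group. The remaining mice were monitored daily for body weight, clinical signs and death until 23 dpi; survival curves were plotted.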

Murine hepatitis virus [31] = experiment: Potency index, ratio of GS-441524 EC50 to test compound EC50 for antiviral activity against Murine hepatitis virus-A59 infected in mouse L929 cells assessed as reduction in viral copy pre-infected with cell for 1 hrs followed by compound addition and measured after 48 hrs by RT-qPCR analysis; type: functional

CC(C)Cc1ccc(C(C)C(=O)O)cc1 (stereo not given) [IBUPROFEN]
Activity (Murine hepatitis virus [1]): inactive
Activity (Murine hepatitis virus [2]): inactive
Tmax [3]: 0.67 h
Cmax [4]: 80.2 µM
AUC [5]: 263 uM.hr/L
F [6]: 78.42%
Tmax [7]: 1.8 min
Cmax [8]: 41.8 µM
AUC [9]: 67.1 uM.hr/L
Activity (Murine hepatitis virus [10]): inactive
Activity (Murine hepatitis virus [11]): inactive
Activity (Murine hepatitis virus [12]): inactive
Activity (Murine hepatitis virus [13]): inactive
Activity (Murine hepatitis virus [14]): inactive
Activity (Murine hepatitis virus [15]): inactive
Activity (Murine hepatitis virus [16]): inactive
Activity (Murine hepatitis virus [17]): inactive

COc1ccc2cc([C@H](C)C(=O)OC[C@H]3O[C@@](C#N)(c4ccc5c(N)ncnn45)[C@H](O)[C@@H]3O)ccc2c1
EC50 (Murine hepatitis virus [18]): 8.65 µM
t1/2 [19]: 3.0328 h
solubility [20]: 155 µM (≈ 78 µg/mL)

CCC(CC)COC(=O)[C@H](C)N[P@](=O)(OC[C@H]1O[C@@](C#N)(c2ccc3c(N)ncnn23)[C@H](O)[C@@H]1O)Oc1ccccc1
EC50 (Murine hepatitis virus [18]): 1.82 µM

COc1ccc2c(c1)c(CC(=O)OC[C@H]1O[C@@](C#N)(c3ccc4c(N)ncnn34)[C@H](O)[C@@H]1O)c(C)n2C(=O)c1ccc(Cl)cc1
EC50 (Murine hepatitis virus [18]): 10.1 µM
t1/2 [19]: 2.8345 h
solubility [20]: 0.1 µM (≈ 0.0631 µg/mL)

N#C[C@@]1(c2ccc3c(N)ncnn23)O[C@H](CO)C(O)C1O (single isomer, unassigned) [GS-441524]
EC50 (Murine hepatitis virus [18]): 10 µM
Cmax [4]: 7.75 µM
AUC [5]: 22.6 uM.hr/L
MRT [21]: 3.16 h
F [6]: 60.31%
Cmax [8]: 5.67 µM
AUC [9]: 7.51 uM.hr/L
MRT [22]: 1.28 h
Activity (Murine hepatitis virus [23]): Active
Activity (Murine hepatitis virus [24]): Active
Activity (Murine hepatitis virus [25]): Active
Activity (Murine hepatitis virus [26]): inactive
Activity (Murine hepatitis virus [27]): inactive
Activity (Murine hepatitis virus [28]): inactive
Activity (Murine hepatitis virus [29]): inactive
Activity (Murine hepatitis virus [30]): Active

CC(C(=O)OC[C@H]1O[C@@](C#N)(c2ccc3c(N)ncnn23)[C@H](O)[C@@H]1O)c1cccc(C(=O)c2ccccc2)c1 (stereo not given in full)
EC50 (Murine hepatitis virus [18]): 4.17 µM
t1/2 [19]: 3.3197 h
solubility [20]: 1070 µM (≈ 566 µg/mL)

CC(C(=O)OC[C@H]1O[C@@](C#N)(c2ccc3c(N)ncnn23)[C@H](O)[C@@H]1O)c1cccc(Oc2ccccc2)c1 (stereo not given in full)
EC50 (Murine hepatitis virus [18]): 1.27 µM
Ratio EC50 (Murine hepatitis virus [31]): 8
t1/2 [19]: 2.8218 h
solubility [20]: 29 µM (≈ 15 µg/mL)

N#C[C@@]1(c2ccc3c(N)ncnn23)O[C@H](COC(=O)Cc2ccccc2Nc2c(Cl)cccc2Cl)[C@@H](O)[C@H]1O
EC50 (Murine hepatitis virus [18]): 6.4 µM
t1/2 [19]: 3.186 h
solubility [20]: 3.7 µM (≈ 2.11 µg/mL)
